A short description of data set [1]: Drug degradation in dog hepatocytes assessed as 5-hydroxy-indazole formation at 10 uM up to 120 mins by LC-MS/MS analysis. The class given is ADME, cell-based, Canis lupus familiaris, Hepatocyte. To be noted: 2 h.
The nature of data set [2]: Drug degradation in rat hepatocytes assessed as 5-hydroxy-indazole formation at 10 uM up to 120 mins by LC-MS/MS analysis. It counts as ADME, cell-based, Hepatocyte. The conditions noted are these: 2 h.
Data set [3] in a line: Drug degradation in human hepatocytes assessed as 5-hydroxy-indazole formation at 10 uM up to 120 mins by LC-MS/MS analysis. It counts as ADME, cell-based, Hepatocyte. The conditions noted are these: 2 h.
Data set [4] is described as follows: Drug degradation in dog hepatocytes at 10 uM up to 120 mins by LC-MS/MS analysis. The conditions noted are these: 2 h. The class given is ADME, cell-based, Canis lupus familiaris, Hepatocyte.
Data set [5] in a line: Drug degradation in rat hepatocytes at 10 uM up to 120 mins by LC-MS/MS analysis. The class given is ADME, cell-based, Hepatocyte. The conditions noted are these: 2 h.
The nature of data set [6]: Drug degradation in human hepatocytes at 10 uM up to 120 mins by LC-MS/MS analysis. It counts as ADME, cell-based, Hepatocyte. The conditions noted are these: 2 h.
Data set [7] concerns Lung. Briefly: Drug uptake in Wistar Han rat lung at 0.1 umol/kg, administered via intratracheal instillation after 4 hrs by LC-MS/MS analysis. The class given is ADME, tissue-based. The conditions noted are these: in vivo, inhaled_or_intranasal.
The nature of data set [8]: AUC (0 to infinity) in Wistar Han rat lung at 0.1 umol/kg, administered as dry powder inhalation by LC-MS/MS analysis. The class given is ADME. Also on record: dose 0.1 umol/kg, route respiratory (INHALATION), time infinity. To be noted: inhaled or intranasal.
Data set [9] in a line: Mean residence time in Wistar Han rat lung at 0.1 umol/kg, administered as dry powder inhalation by LC-MS/MS analysis. It counts as ADME, tissue-based. The conditions noted are these: inhaled or intranasal.
Data set [10] can be described thus: Lipophilicity, log D of the compound by chromatography. The class given is physicochemical.
Data set [11] in a line: Terminal half life in Wistar Han rat 1 umol/kg, iv administered as bolus dose by LC-MS/MS analysis. The class given is ADME, organism-based. The conditions noted are these: in vivo, read-out: beta t1/2 (converted).
Data set [12] can be described thus: Cmax in Wistar Han rat plasma at 0.1 umol/kg, administered as dry powder inhalation by LC-MS/MS analysis. The class given is ADME. To be noted: inhaled or intranasal. Set-up: dose 0.1 umol/kg, route respiratory (INHALATION).
A short description of data set [13]: Clearance in Wistar Han rat at 1 umol/kg, iv administered as bolus dose by LC-MS/MS analysis. The class given is ADME, organism-based. To be noted: in vivo.
Data set [14] can be described thus: Intrinsic clearance in human hepatocytes assessed per million cells. It counts as ADME, cell-based, Hepatocyte. The conditions noted are these: read-out: CLH.
The test system of data set [15] is Lung. Briefly: Drug uptake in Wistar Han rat lung at 0.1 umol/kg, administered as dry powder inhalation after 24 hrs by LC-MS/MS analysis. The class given is ADME, tissue-based. To be noted: in vivo, inhaled_or_intranasal.
The subject of data set [16] is Lung. The data set can be described thus: Drug uptake in Wistar Han rat lung at 0.1 umol/kg, administered as dry powder inhalation after 4 hrs by LC-MS/MS analysis. To be noted: in vivo, inhaled_or_intranasal. The class given is ADME.
Data set [17] can be described thus: Apparent terminal half life in Wistar Han rat lung at 0.1 umol/kg, administered as dry powder inhalation by LC-MS/MS analysis. The class given is ADME. To be noted: inhaled or intranasal, read-out: betat1/2(app) (converted).
Data set [18] in a line: Thermodynamic solubility of the compound in human intestinal fluid. To be noted: read-out: Therm_solubility. The class given is physicochemical.
Data set [19] is described as follows: Intrinsic clearance in Wistar Han rat hepatocytes assessed per 10^6 cells. It counts as ADME, cell-based, Hepatocyte. The conditions noted are these: read-out: CLH.
Another data set concerns Rattus norvegicus. The data set can be described thus: Toxicity in inhaled CRL:CD Sprague Dawley rat model of sephadex induced lung edema assessed as induction of thymic involution administered once per day for 4 days. The conditions noted are these: in vivo, inhaled_or_intranasal, 96 h. The method, boiled down:
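Thymic involution scored in the same Sephadex-challenged rats dosed by inhalation, as a sensitive marker of systemic GR agonism.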

A short description of data set [20]: Volume of distribution at steady state in Wistar Han rat at 1 umol/kg, iv administered as bolus dose by LC-MS/MS analysis. The class given is ADME, organism-based. To be noted: in vivo, read-out: Vdss.
Data set [21] in a line: Oral bioavailability in Wistar Han rat administered via gavage by LC-MS/MS analysis. The class given is ADME, organism-based. The conditions noted are these: in vivo.
A short description of data set [22]: Cmax in Wistar Han rat plasma at 0.1 umol/kg, administered via intratracheal instillation by LC-MS/MS analysis. The conditions noted are these: inhaled or intranasal. Also on record: dose 0.1 umol/kg. It counts as ADME.
The nature of data set [23]: Mean residence time in Wistar Han rat lung at 0.1 umol/kg, administered via intratracheal instillation by LC-MS/MS analysis. It counts as ADME, tissue-based. The conditions noted are these: inhaled or intranasal.
Data set [24] deals with Lung. Briefly: Drug uptake in Wistar Han rat lung at 0.1 umol/kg, administered via intratracheal instillation after 24 hrs by LC-MS/MS analysis. The class given is ADME, tissue-based. The conditions noted are these: in vivo, inhaled_or_intranasal.
Data set [25] in a line: Apparent terminal half life in Wistar Han rat lung at 0.1 umol/kg, administered via intratracheal instillation by LC-MS/MS analysis. The class given is ADME, tissue-based. To be noted: inhaled or intranasal, read-out: betat1/2(app) (converted).
The nature of data set [26]: AUC (0 to infinity) in Wistar Han rat lung at 0.1 umol/kg, administered via intratracheal instillation by LC-MS/MS analysis. The class given is ADME, tissue-based. Also on record: dose 0.1 umol/kg, time infinity. The conditions noted are these: inhaled or intranasal.

Molecules are shown by their SMILES. Values after ≈ are worked out from the molar mass of the structure shown.

On to `O=[14C](N[C@@H]1CCOC1)c1cccc(-n2ncc3cc(OS(=O)(=O)O)ccc32)c1`, for which the Drug metabolism result in data set [1], in [2] and in data set [3] was “Metabolite_Detected” in each case.
Take `C[C@H](NC(=O)C(C)(F)F)[C@H](Oc1ccc2c(cnn2-c2cccc([14C](=O)N[C@@H]3CCOC3)c2)c1)c1ccc2c(c1)OCCO2`: the Drug metabolism result in data set [1], in data set [2] and in [3] was “Metabolite_Detected” in each case. The Drug degradation entry in data set [4], in data set [5] and in [6] was “Metabolite_Detected” throughout.
Take `COc1cccc([C@@H](Oc2ccc3c(cnn3-c3ccc(F)cc3)c2)[C@H](C)NC(=O)C(F)(F)F)c1` [AZD-5423]: the Drug uptake in the data set with Lung [7] is 1 %ID; in the data set on Lung [15], 0 to 0.4 %ID; in the data set with Lung [16], 0.7 %ID. In addition, in data set [8], the AUC(0-inf) came out at 18 µM·h. In data set [9], this compound yielded an MRT of 1.5 h. This compound yielded a chromatographic logD in [10] of 6. Moreover, the half-life was 4.7 h in [11] and 7.5 h in [17]. For the same compound, in data set [12], the highest concentration (Cmax) was determined as 122 nM. This compound also had a clearance in [13] of 38 mL/min/kg. In addition, the hepatocyte CLint in data set [14] was 16 µL/min/1e6 cells; in [19], 13 µL/min/1e6 cells. Also, the solubility thermodynamic in data set [18] was 12 µM (≈ 5.85 µg/mL). The ED25 in the data set with Rattus norvegicus is 4.6 µg/kg. Also, the Vd in data set [20] was determined as 23 L/kg. The compound also registered a bioavailability in [21] of 37%.
Regarding `C[C@H](NC(=O)C(C)(F)F)[C@H](Oc1ccc2c(cnn2-c2ccc(F)cc2)c1)c1ccc2c(c1)OCCO2`, the Drug uptake with Lung [7] came out at 4.5 %ID; in the data set on Lung [24], 0.8 %ID. Besides, in data set [10], the chromatographic logD came out at 5.5. Besides, the half-life in data set [11] was 7.4 h; in data set [25], 8.9 h. Further, the concentration in data set [22] peaked (Cmax) at 30 nM. In addition, in data set [23], the MRT worked out at 8.8 h. Besides, the clearance in data set [13] turned out to be 42 mL/min/kg. In addition, the hepatocyte CLint turned out to be 28 µL/min/1e6 cells in data set [14] and 22 µL/min/1e6 cells in [19]. Moreover, the Vd in data set [20] stood at 10 L/kg. The same compound showed an area under the curve AUC(0-inf) in [26] of 12 µM·h. Moreover, in data set [21], the bioavailability came out at 11%.

The values above are taken from ChEMBL document CHEMBL4028861, “Selective Nonsteroidal Glucocorticoid Receptor Modulators for the Inhaled Treatment of Pulmonary Diseases” (J Med Chem, 2017).
